CHT PAM: CHT positive allosteric modulators, primary screen, cell-based, membrane potential dye, choline EC20; High affinity choline transporter 1 (Homo sapiens), Q9GZV3; CHT-expressing cells; stronger effect = higher value; LV-AA mutant CHT in HEK293 cells; B-score at 10 µM; 310,000 tested, 0.49% active; AID 488977, 2010;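 active = initial fluorescence not abnormally high and integrated response B-score, plate-corrected, over 3 SD above library mean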
ANO1 block: TMEM16A chloride channel inhibitors, primary screen, cell-based, HTS | Anoctamin-1 (Mus musculus), Q8BHY3 | HEK293 TMEM16A/YFP iodide influx fluorescence, ionomycin | normalized B-score (activity score, 25-100; higher = stronger inhibition) at 10 µM | 310,000 tested, 1.2% active | AID 588511, 2011;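 active = ratio plate-corrected score three or more library SD toward inhibition, starting fluorescence score within five deviations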;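 note: score derived from kinetic fluorescence span divided by baseline fluorescence per well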
Target sequence (Q8BHY3 whole entry, looked up): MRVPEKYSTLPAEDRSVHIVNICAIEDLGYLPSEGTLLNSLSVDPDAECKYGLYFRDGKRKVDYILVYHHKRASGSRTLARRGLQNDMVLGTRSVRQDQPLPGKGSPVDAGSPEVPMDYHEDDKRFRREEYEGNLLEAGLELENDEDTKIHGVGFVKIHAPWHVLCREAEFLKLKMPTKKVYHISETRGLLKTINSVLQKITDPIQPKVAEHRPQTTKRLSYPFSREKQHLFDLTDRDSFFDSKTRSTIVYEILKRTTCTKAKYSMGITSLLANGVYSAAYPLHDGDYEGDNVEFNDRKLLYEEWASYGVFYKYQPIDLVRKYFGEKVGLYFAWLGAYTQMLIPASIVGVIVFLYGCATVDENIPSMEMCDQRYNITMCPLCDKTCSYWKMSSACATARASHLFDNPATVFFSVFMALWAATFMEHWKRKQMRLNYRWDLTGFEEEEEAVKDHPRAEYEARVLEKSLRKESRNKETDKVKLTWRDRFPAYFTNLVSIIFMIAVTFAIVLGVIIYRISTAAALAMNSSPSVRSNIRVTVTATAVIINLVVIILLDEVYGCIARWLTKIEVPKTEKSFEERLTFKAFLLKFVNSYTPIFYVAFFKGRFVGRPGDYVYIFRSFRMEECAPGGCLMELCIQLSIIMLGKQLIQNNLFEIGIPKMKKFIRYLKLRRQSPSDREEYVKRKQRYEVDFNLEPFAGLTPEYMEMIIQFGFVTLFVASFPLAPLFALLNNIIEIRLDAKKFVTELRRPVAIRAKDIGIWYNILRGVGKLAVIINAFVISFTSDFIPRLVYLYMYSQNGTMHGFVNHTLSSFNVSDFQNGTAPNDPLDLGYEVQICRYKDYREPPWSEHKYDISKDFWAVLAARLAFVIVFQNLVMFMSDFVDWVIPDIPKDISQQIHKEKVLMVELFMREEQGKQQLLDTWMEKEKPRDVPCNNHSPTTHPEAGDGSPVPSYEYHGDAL
CHT block: inhibitors of human choline transporter CHT | AID 488975, 2010 | 310,000 tested, 0.86% active | B-score at 10 µM | High affinity choline transporter 1 (Homo sapiens), Q9GZV3 | CHT-expressing cells, membrane potential dye, choline response; stronger effect = lower value;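 active = B-score over 3 SD under the library average, and starting fluorescence ratio not unusually high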;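 note: choline stimulus applied at its EC90 after an EC20 pre-addition; B-score computed on integrated fluorescence ratio after choline addition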
TMEM16A act: TMEM16A chloride channel activators or potentiators, primary screen, cell-based, HTS. Anoctamin-1 (Mus musculus), Q8BHY3. HEK293 TMEM16A/YFP-H148Q/I152L, iodide quench fluorescence; stronger effect = lower value. B-score at 10 µM. 340,000 tested, 0.3% active. AID 623877, 2012;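 active = fluorescence-ratio B-score plate-corrected deviation score at least 3 library SD below zero, with starting fluorescence score within 5 deviations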;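 note: channel opened by trigger with iodide after compound preincubation; score built on the fluorescence ratio of max minus min over baseline; more negative score means more quench and so TMEM16A activation or potentiation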
VIM-2 inhibitor: VIM-2 metallo-beta-lactamase inhibitors, primary screen, biochemical, epi-absorbance readout, Pseudomonas aeruginosa enzyme | purified VIM-2, nitrocefin hydrolysis, epi-absorbance fluorescence | inhibition, % at 5.6 µM | 290,000 tested, 0.89% active;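 active = inhibition above the mean of all tested compounds plus 3 SD, cutoff set per screening run, cut at about 7.5% in these data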;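 note: red hydrolysis product quenches plate fluorescence so inhibitors raise well fluorescence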
IMP-1 inh: IMP-1 metallo-beta-lactamase inhibitors, primary screen, biochemical, epi-absorbance readout, Pseudomonas aeruginosa enzyme. inhibition, % at 5.6 µM. 290,000 tested, 0.45% active. purified IMP-1, nitrocefin hydrolysis, epi-absorbance fluorescence;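 active = inhibition above the mean plus 3 SD of all compounds in the same screening run, cut at about 4.5% in these data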
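Test system: recombinant IMP-1 enzyme, purified / Medium: HEPES buffer pH 7.1 with ZnSO4 and Brij 35 / Doses: single dose, 5.6 µM / Times: 25 °C, 15 min preincubation, 25 min reaction / Detection: Epi-absorbance via hydrolysed-nitrocefin quenching of white-plate fluorescence, 480/530 nm, EDTA stop / Evaluation: percent inhibition from optical density relative to buffer-blank wells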
A number is an active result; - = inactive; . = no result shown. Rows were chosen to be rich in hits. Some 3.4% of all compounds tested hit in one or more screens of this group.

SMILES	CHT PAM	ANO1 block	CHT block	TMEM16A act	VIM-2 inhibitor	IMP-1 inh
COc1cc(-c2nc3cnccc3n2C)cc(OC)c1OC	-	-	-	-	-	-
CCn1cc(S(=O)(=O)NCCc2ccc(OC)c(OC)c2)cn1	-	-	-	-	-	-
COc1ccccc1C(=O)Nc1ccc2c(c1)nc(CCNC(=O)c1ccco1)n2C	-	-	-	-	-	-
CCOC(=O)c1c(C)[nH]c(C)c1C(=O)COC(=O)CNC(=O)c1ccc(OCC)cc1	-	-	-	-	-	4.7
CCCn1cnc2scc(-c3ccc(C)c(C)c3)c2c1=O	-	-	-	-	-	-
C[n+]1c(-c2ccccc2)cc2c(=Cc3ccccc3)c3ccccc3n21	.	.	.	-10	.	.
CC1(C)Oc2ccc3ccc(=O)oc3c2-c2cnoc21	-	-	-	-	-	-
Cc1cc(C(C)C)n2c(nc3ccccc32)c1C#N	-	-	-	.	-	-
Cc1nc2c(C(=O)NCCC(C)C)c[nH]n2c(=O)c1Cc1ccccc1F	-	100	-	-	-	-
CC1CC(C)CN(C(=O)COC(=O)c2c[nH]c3ccccc23)C1 (stereo unspecified)	.	.	.	-	.	.
COc1ccc(-c2cc(OC(=O)c3ccc(F)cc3)c3c(C)oc(C)c3c(=O)c2)cc1	-	-	-	.	-	4.9
COc1cccc(CN(C)C(=O)C2CC(=O)N(c3ccc4c(c3)OCCO4)C2)c1 (stereo unspecified)	-	-	-	-	.	.
COc1ccc2c(Cl)c(C(=O)NN3CCN(C)CC3)sc2c1	-	-	-	-	8.5	-
O=C(CC(Sc1ccc(Br)cc1)C(=O)O)c1ccc(Br)cc1 (stereo unspecified)	-	-	-6.99	.	-	-
CN(C)c1ccc(/C=C/c2ccncc2)cc1	.	.	.	-	-	6.3
CCc1cc(-c2[nH]ncc2-c2nc3ccccc3n2C)c(O)cc1O	-	-	-	-	-	-
Cc1ccc([C@H]2C(C#N)=C(N)Oc3cc(C)oc(=O)c32)o1	-	-	-	-4.6	-	-
NC(=O)C1C(=O)c2ccccc2C1(C[N+](=O)[O-])c1ccccc1 (stereo unspecified)	.	.	.	-	.	.
O=C(Nc1cccnc1)/C(N=Nc1cccnc1)=C(\O)c1ccccc1	-	-	-	-	10	-
C=CCCCN(Cc1ccccc1)S(=O)(=O)c1ccccc1Br	-	25	-	-6.2	.	.
Nc1ccccc1C(=O)N1O[C@@H]2C=C[C@H]1CC2	.	.	.	-	.	.
CC(NC(=O)Nc1nnc(C(F)(F)F)s1)(C(F)(F)F)C(F)(F)F	-	100	-	-	-	-
Cn1c(SCc2ccccc2C#N)nnc1-c1ccncc1	-	-	-	-	-	-
CCc1ccc(C(=O)COC(=O)CNC(=O)C2CCCCC2)cc1	.	.	.	-	.	.
CCN(CC)S(=O)(=O)c1cc(NC(=O)c2ccc(-n3cncn3)c([N+](=O)[O-])c2)ccc1C	-	100	-	-	-	-
CCC(=O)Nc1ccc(C(=O)n2nc(C)cc2C)cc1	-	-	-	-	-	-
CN1C(C(=O)NCc2cccc(Br)c2)CC2Cn3c(nc4cc(Cl)c(Cl)cc43)C21 (stereo unspecified)	-	-	-	-4.8	.	.
Cc1cc(Nc2ccc(F)cc2)n2nc(C)nc2n1	-	-	-	-	9.7	-
COc1ccc2nc(N/C(N)=N/C(=S)Nc3cccc(C)c3)nc(C)c2c1	-	-	-	-	-	-
O=C(O)COc1ccc2c3c(c(=O)oc2c1)CCCC3	-	-	-	-	-	-

Assay outcomes deposited in PubChem BioAssay by several laboratories.
